A short description of series [1]: Inhibition of PDE4 in PBMC (unknown origin) assessed as reduction in LPS-induced TNFalpha production incubated for 24 hrs by ELISA. Conditions: Homo sapiens. Background: An ELISA detects its analyte on a solid surface through an enzyme-linked reagent.
Series [2] is described as follows: Inhibition of PDE4 in human whole blood assessed as reduction in LPS-induced TNFalpha production incubated for 24 hrs by ELISA. It counts as tissue-based. A digest of the protocol: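 Human whole blood was preincubated with LPS (final 1 μg/mL) for 10 min at 37 °C with rocking. 200 μL was added to wells holding increasing inhibitor concentrations in 100% DMSO. Plates were incubated 24 h at 37 °C under agitation, then placed on ice, diluted with PBS and centrifuged at 800g, 4 °C, for 15 min before TNF-α measurement.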

A short description of series [3]: Drug metabolism in human liver S9 fraction assessed as sulfonation in presence of PAPS and UDPGA incubated for 20 mins. Conditions: read-out: Drug metabolism. The series is classed as ADME, subcellular.
The nature of series [4]: Drug metabolism in human liver S9 fraction assessed as glucuronidation in presence of PAPS and UDPGA incubated for 20 mins. The settings on record: read-out: Drug metabolism. It counts as ADME, subcellular.
The next series concerns the target T1, Adenosine receptor A1 (Homo sapiens, UniProt P30542).
T1 sequence (P30542 whole entry): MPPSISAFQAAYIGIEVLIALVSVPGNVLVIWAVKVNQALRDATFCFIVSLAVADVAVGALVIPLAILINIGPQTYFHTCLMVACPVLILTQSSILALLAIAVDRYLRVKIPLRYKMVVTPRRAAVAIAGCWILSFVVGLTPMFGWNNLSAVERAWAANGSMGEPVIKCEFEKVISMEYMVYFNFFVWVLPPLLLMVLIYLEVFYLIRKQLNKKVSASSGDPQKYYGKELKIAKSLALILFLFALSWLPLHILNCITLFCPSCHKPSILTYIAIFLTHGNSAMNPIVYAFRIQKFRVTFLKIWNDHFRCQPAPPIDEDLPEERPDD
The series can be described thus: Antagonist activity at adenosine A1 receptor (unknown origin).

For another series, the target named is Adenosine receptor A2a (Homo sapiens, UniProt P29274). In words: Antagonist activity at adenosine A2a receptor (unknown origin).
Sequence of Adenosine receptor A2a (P29274 whole entry): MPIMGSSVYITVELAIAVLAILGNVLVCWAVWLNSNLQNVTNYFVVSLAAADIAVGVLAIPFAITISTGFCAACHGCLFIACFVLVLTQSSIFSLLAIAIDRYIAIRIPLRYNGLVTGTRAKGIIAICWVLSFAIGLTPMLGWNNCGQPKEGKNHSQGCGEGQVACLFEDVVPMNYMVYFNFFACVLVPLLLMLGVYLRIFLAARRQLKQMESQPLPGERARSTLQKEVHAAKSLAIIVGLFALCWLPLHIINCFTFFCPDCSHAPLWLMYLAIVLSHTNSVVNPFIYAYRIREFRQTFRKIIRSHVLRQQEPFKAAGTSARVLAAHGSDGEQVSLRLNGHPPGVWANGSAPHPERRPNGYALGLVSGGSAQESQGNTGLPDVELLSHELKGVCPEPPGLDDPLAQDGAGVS
The test system of series [5] is Rattus norvegicus. In words: Anti-inflammatory activity in Sprague-Dawley rat assessed as inhibition of LPS-induced neutrophilia at 1000 ug/kg, it administered as suspension with Penn-Century micro-sprayer aerosolizer dosed 18 hrs before LPS challenge and measured 22 hrs post dose. It counts as functional. Conditions: inhaled or nasal. The essentials: (§1)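 Suspensions in PBS/0.2% Tween 80 were homogenized, with lower doses made by 1:10 dilutions. 0.2 mL was given intratracheally by MicroSprayer to isoflurane-anesthetized fasted male Sprague-Dawley rats (230–280 g). At 1 or 18 h, rats received nebulized LPS (30 mL of a 1:100 PBS dilution of 100 mg/10 mL stock) over 40 min. Four hours later, BAL neutrophils were counted by flow cytometry.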

The next series concerns the target T2, Adenosine receptor A2b (Homo sapiens, UniProt P29275).
T2 sequence (P29275 whole entry): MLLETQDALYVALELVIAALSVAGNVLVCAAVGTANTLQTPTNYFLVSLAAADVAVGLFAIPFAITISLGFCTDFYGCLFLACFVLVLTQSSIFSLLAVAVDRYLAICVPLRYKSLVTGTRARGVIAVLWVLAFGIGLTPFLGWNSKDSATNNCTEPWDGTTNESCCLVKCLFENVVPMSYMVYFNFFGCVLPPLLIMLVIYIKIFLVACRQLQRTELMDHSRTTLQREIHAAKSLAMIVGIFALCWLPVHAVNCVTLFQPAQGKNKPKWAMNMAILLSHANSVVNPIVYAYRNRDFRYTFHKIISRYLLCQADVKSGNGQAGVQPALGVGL
In words: Antagonist activity at adenosine A2b receptor (unknown origin).

Series [6] has as its system Rattus norvegicus. The series can be described thus: Anti-inflammatory activity in Sprague-Dawley rat assessed as inhibition of LPS-induced neutrophilia at 1000 ug/kg, it administered as suspension with Penn-Century micro-sprayer aerosolizer dosed 1 hrs before LPS challenge and measured 5 hrs post dose. The series is classed as functional. Conditions: inhaled or nasal. The essentials:
as §1

For series [7], the system named is Rattus norvegicus. In words: Anti-inflammatory activity in Sprague-Dawley rat assessed as inhibition of LPS-induced neutrophilia at 100 ug/kg, it administered as suspension with Penn-Century micro-sprayer aerosolizer dosed 18 hrs before LPS challenge and measured 22 hrs post dose. It counts as functional. Conditions: inhaled or nasal. A digest of the protocol:
as §1

Series [8] can be described thus: Basicity constant, pKB of the compound. It counts as physicochemical.
Series [9] has as its system Rattus norvegicus. In words: Anti-inflammatory activity in Sprague-Dawley rat assessed as inhibition of LPS-induced neutrophilia at 100 ug/kg, it administered as suspension with Penn-Century micro-sprayer aerosolizer dosed 1 hrs before LPS challenge and measured 5 hrs post dose. It counts as functional. Conditions: inhaled or nasal. The essentials:
as §1

Series [10] deals with Rattus norvegicus. In words: Anti-inflammatory activity in Sprague-Dawley rat assessed as inhibition of LPS-induced neutrophilia at 10 to 1000 ug/kg, it administered as suspension with Penn-Century micro-sprayer aerosolizer dosed 1 hrs before LPS challenge and measured 5 hrs post dose. The series is classed as functional. The settings on record: inhaled or nasal. The essentials: as §1

The test system of series [11] is Rattus norvegicus. In words: Anti-inflammatory activity in Sprague-Dawley rat assessed as inhibition of LPS-induced neutrophilia at 300 ug/kg, it administered as suspension with Penn-Century micro-sprayer aerosolizer dosed 18 hrs before LPS challenge and measured 22 hrs post dose. The series is classed as functional. Conditions: inhaled or nasal. A digest of the protocol:
as §1

For series [12], the system named is Rattus norvegicus. The series can be described thus: Anti-inflammatory activity in Sprague-Dawley rat assessed as inhibition of LPS-induced neutrophilia at 30 ug/kg, it administered as suspension with Penn-Century micro-sprayer aerosolizer dosed 18 hrs before LPS challenge and measured 22 hrs post dose. It counts as functional. The settings on record: inhaled or nasal. A digest of the protocol: as §1

For series [13], the system named is Rattus norvegicus. The series can be described thus: Anti-inflammatory activity in Sprague-Dawley rat assessed as inhibition of LPS-induced neutrophilia at 1000 ug/kg, it administered as dry powder with lactose carrier through Penn-Century insufflator dosed 1 hrs before LPS challenge and measured 5 hrs post dose. The series is classed as functional. A digest of the protocol: (§2)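 Compounds were micronized, comixed with lactose, and 5 mg of the mixture was insufflated intratracheally into isoflurane-anesthetized fasted male Sprague-Dawley rats (230–280 g). LPS aerosol (30 mL of a 1:100 PBS dilution of 100 mg/10 mL stock) was nebulized for 40 min at 1 or 18 h post-dose. BAL was taken 4 h later and neutrophils counted by flow cytometry. Controls: lactose alone, lactose+LPS, fluticasone (10% in lactose).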

Series [14] deals with Rattus norvegicus. The series can be described thus: Anti-inflammatory activity in Sprague-Dawley rat assessed as inhibition of LPS-induced neutrophilia at 1000 ug/kg, it administered as dry powder with lactose carrier through Penn-Century insufflator dosed 18 hrs before LPS challenge and measured 22 hrs post dose. It counts as functional. The essentials: as §2
Series [15] in a line: Pro-inflammatory activity in Sprague-Dawley rat assessed as induction of neutrophilia at 1000 ug/kg, it administered as dry powder with lactose carrier through Penn-Century insufflator. The settings on record: in vivo, inhaled_or_intranasal, 1 mg/kg.
Series [16] deals with Rattus norvegicus. In words: Anti-inflammatory activity in Sprague-Dawley rat assessed as inhibition of LPS-induced neutrophilia at 10 to 1000 ug/kg, it administered as dry powder with lactose carrier through Penn-Century insufflator dosed 1 hrs before LPS challenge and measured 5 hrs post dose. It counts as functional. A digest of the protocol:
as §2

In general, IC50 refers to the concentration at which inhibition is half-maximal. Turning to `CCn1nc(-c2cccc(-c3ccc(O)cc3)c2)cc(NC(=O)Nc2c(Cl)cncc2Cl)c1=O`, the IC50 in series [1] was 0.9 nM; in series [2] it was 117 nM. The results for the metabolised at 20 min in [3] and in [4] were 0.3% and 2%, respectively.

As usually defined, the inhibition in vivo is the percentage by which the read-out fell short of the control. In the case of `CCn1nc(-c2cccc(-c3cncc(O)c3)c2)cc(NC(=O)Nc2c(Cl)cncc2Cl)c1=O`, the IC50 in series [1] was determined as 0.29 nM; against Adenosine receptor A1, 11 nM; in series [2] it was 64 nM; at Adenosine receptor A2a, 333 nM; at Adenosine receptor A2b, 111 nM. The metabolised at 20 min in [3] was 16%; in series [4] it was 36%. Besides, the results for the inhibition in vivo at 1 mg/kg in the series with Rattus norvegicus [5] and in the series on Rattus norvegicus [6] were 23% and 58%, respectively.

In general, pKb refers to the Kb on a negative log10 scale, so that one unit is a factor of ten. The low end stands for a high Kb, the high end for a low Kb. `CCn1nc(-c2cccc(-c3cccc(C(=O)NCCN4CCNCC4)c3)c2)cc(NC(=O)Nc2c(Cl)cncc2Cl)c1=O`: the inhibition in vivo at 0.1 mg/kg in the series on Rattus norvegicus [7] turned out to be 40%; in the series on Rattus norvegicus [9], 62%. Further, the concentration for half-maximal inhibition (IC50) in [1] was 0.34 nM; against Adenosine receptor A1, 2 nM; in series [2], 125 nM; at Adenosine receptor A2a it was 9 nM. In series [8], this compound returned a negative logarithm of the Kb (pKb) of 9.8.

Broadly, the ED50 is the midpoint of the dose-response relation. For the compound `CCn1nc(-c2cccc(-c3ccc(O)c(F)c3)c2)cc(NC(=O)Nc2c(Cl)cncc2Cl)c1=O`, the results for the IC50 in [1] and in series [2] were 2.4 nM and 93 nM, respectively. In addition, in the series on Rattus norvegicus [10], the ED50 amounted to 0.342 mg/kg. Moreover, the values for the metabolised at 20 min in series [3] and in series [4] were 3% and 6%, respectively.

`CCNC(=O)c1cc(C(=O)NCCCN(C)C)cc(-c2cccc(-c3cc(NC(=O)Nc4c(Cl)cncc4Cl)c(=O)n(CC)n3)c2)c1`: in the series on Rattus norvegicus [7], the inhibition in vivo at 0.1 mg/kg is 48%. The IC50 in series [1] was 0.36 nM; on Adenosine receptor A1, 537 nM; on Adenosine receptor A2a it was above 1000 nM; on Adenosine receptor A2b, 368 nM. The ED50 in the series on Rattus norvegicus [10] amounted to 0.018 mg/kg. Also, in the series with Rattus norvegicus [11], the inhibition in vivo at 0.3 mg/kg came out at 60%. Further, the inhibition in vivo at 0.03 mg/kg in the series with Rattus norvegicus [12] was found to be 58%.

With `CCn1nc(-c2cccc(-c3cc(F)ccc3O)c2)cc(NC(=O)Nc2c(Cl)cncc2Cl)c1=O`, the IC50 in series [1] was 0.88 nM; in series [2] it was 207 nM. In addition, the ED50 in the series with Rattus norvegicus [10] was 0.101 mg/kg. In addition, the metabolised at 20 min in series [4] was 8%. For the same compound, the inhibition in vivo at 1 mg/kg came to 51% in the series on Rattus norvegicus [13], 14% in the series on Rattus norvegicus [5] and 0% in the series on Rattus norvegicus [14].

For the compound `CCn1nc(-c2cccc(-c3cccc(C(=O)NC4CC4)c3)c2)cc(NC(=O)Nc2c(Cl)cncc2Cl)c1=O`, the IC50 in [1] is 0.3 nM; against Adenosine receptor A1 it was 10 nM; in series [2], 69 nM; against Adenosine receptor A2a, 33 nM; on Adenosine receptor A2b, 120 nM. In addition, in the series with Rattus norvegicus [10], the ED50 stood at 0.024 mg/kg. Moreover, the inhibition in vivo at 1 mg/kg in the series on Rattus norvegicus [13] stood at 55%; in the series with Rattus norvegicus [5], 43%; in the series with Rattus norvegicus [14] it was 42%. The inhibition in vivo at 0.1 mg/kg with Rattus norvegicus [9] is 70%. In series [15], the “fold change (FC)” value amounted to 1.

On to `CCn1nc(-c2cccc(-c3cccc(C(N)=O)c3)c2)cc(NC(=O)Nc2c(Cl)cncc2Cl)c1=O`, for which the IC50 in [1] is 0.09 nM; in series [2], 67 nM. Besides, in the series on Rattus norvegicus [10], the ED50 is 0.067 mg/kg. For the same compound, the inhibition in vivo at 1 mg/kg with Rattus norvegicus [13] was 48%; in the series on Rattus norvegicus [5] it was 20%; in the series on Rattus norvegicus [14], 15%.

As for `CCn1nc(-c2cccc(-c3ccc(C(=O)O)cc3)c2)cc(NC(=O)Nc2c(Cl)cncc2Cl)c1=O`, the half-maximal inhibitory concentration (IC50) came to 0.55 nM in series [1] and 373 nM in series [2]. Besides, in the series on Rattus norvegicus [16], the ED50 came out at 0.015 mg/kg. Also, in series [4], the metabolised at 20 min was 0%. Further, the inhibition in vivo at 0.1 mg/kg with Rattus norvegicus [9] was 50%. Moreover, the inhibition in vivo at 1 mg/kg was found to be 25% with Rattus norvegicus [5], 8% in the series on Rattus norvegicus [14] and 59% with Rattus norvegicus [6].

As for `CCn1nc(-c2cccc(-c3cccc(C(=O)NCCN4CCOCC4)c3)c2)cc(NC(=O)Nc2c(Cl)cncc2Cl)c1=O`, the IC50 in series [1] is 0.07 nM; against Adenosine receptor A1 it was 15 nM; in series [2], 59 nM; against Adenosine receptor A2a, 33 nM; against Adenosine receptor A2b, 145 nM. Also, the pKb in [8] is reported as 8.3. For the same compound, the inhibition in vivo at 0.1 mg/kg in the series with Rattus norvegicus [9] is 52%. Besides, the “fold change (FC)” value in series [15] stood at 1.1.
